Here are results for eleven molecules from ChEMBL document CHEMBL1152279 (J Med Chem, 2008).

Data set [1] is described as follows: Dissociation constant, pKa of the compound. The format is physicochemical.
A short description of data set [2]: Terminal half life in nude mouse plasma. Type of data set: ADME, organism-based. The note with it: read-out: beta t1/2.
Data set [3] concerns the target T1, Histamine H2 receptor (Homo sapiens, UniProt P25021). Description: Activity at human recombinant histamine H2 receptor-Gsalpha fusion protein expressed in Sf9 cells by steady-state GTPase activity assay. In outline: (§1)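 Membranes from Sf9 insect cells expressing the receptor construct named in each line: hH1R with RGS4, hH2R-GsR or gpH2R-GsR fusion, hH3R with GRi, Gβ1γ2 and RGS4, or hH4R-RGS19 fusion with GRi2 and Gβ1γ2. Values are mean ± SEM.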

In data set [4] the target is T2, Histamine H2 receptor (Cavia porcellus, UniProt P47747). Description: Agonist activity at histamine H2 receptor in guinea pig spontaneously beating right atrium assessed as positive chronotropic activity. Type of data set: functional, tissue-based, Cardiac atrium.
T2 sequence (P47747 whole entry, the tested form may be a part): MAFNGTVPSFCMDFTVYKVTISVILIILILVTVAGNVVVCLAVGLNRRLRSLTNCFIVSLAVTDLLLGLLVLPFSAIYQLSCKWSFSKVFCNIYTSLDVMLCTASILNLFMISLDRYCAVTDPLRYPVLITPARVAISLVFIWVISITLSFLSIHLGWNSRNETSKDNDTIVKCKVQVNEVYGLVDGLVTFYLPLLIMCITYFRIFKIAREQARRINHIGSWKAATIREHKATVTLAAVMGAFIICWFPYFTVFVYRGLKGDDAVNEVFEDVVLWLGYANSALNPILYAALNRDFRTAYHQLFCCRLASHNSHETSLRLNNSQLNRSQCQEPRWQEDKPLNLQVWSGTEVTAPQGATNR
For another data set, the target named is Histamine H4 receptor (Homo sapiens, UniProt Q9H3N8). Description: Activity at human recombinant histamine H4 receptor-RGS19 fusion protein expressed in Sf9 cells coexpressing Galphai2 and G-beta-1-gamma-2 by steady-state GTPase activity assay.
Sequence of Histamine H4 receptor (Q9H3N8 whole entry, the tested form may be a part): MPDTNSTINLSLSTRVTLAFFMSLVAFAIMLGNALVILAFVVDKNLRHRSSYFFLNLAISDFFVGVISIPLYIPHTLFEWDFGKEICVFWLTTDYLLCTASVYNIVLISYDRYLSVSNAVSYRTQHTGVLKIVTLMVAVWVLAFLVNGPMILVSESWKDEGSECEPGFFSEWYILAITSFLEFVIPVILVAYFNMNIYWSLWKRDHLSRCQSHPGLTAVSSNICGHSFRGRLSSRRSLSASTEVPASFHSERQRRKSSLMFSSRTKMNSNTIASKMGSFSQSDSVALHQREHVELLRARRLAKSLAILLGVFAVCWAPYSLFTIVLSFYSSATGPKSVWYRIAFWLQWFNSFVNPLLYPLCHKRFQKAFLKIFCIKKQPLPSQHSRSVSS
A further data set addresses Histamine H1 receptor (Cavia porcellus, UniProt P31389). Description: Antagonist activity at histamine H1 receptor in guinea pig ileum assessed as inhibition of histamine-induced […]. Type of data set: functional, tissue-based. The note with it: read-out: pA2 (converted).
For data set [5], the target named is T2, Histamine H2 receptor. Description: Activity at guinea pig recombinant histamine H2 receptor-Gsalpha fusion protein expressed in Sf9 cells by steady-state GTPase activity assay. An outline of the steps:
as §1

In another data set the target is Histamine H3 receptor (Homo sapiens, UniProt Q9Y5N1). Description: Activity at human recombinant histamine H3 receptor expressed in Sf9 cells coexpressing Galphai, G-beta-1-gamma-2 and RGS4 by steady-state GTPase activity assay. In outline: (§2)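 Membranes from Sf9 insect cells expressing the receptor construct named in each line: hH1R with RGS4, hH2R-GsR or gpH2R-GsR fusion, hH3R with GRi, Gβ1γ2 and RGS4, or hH4R-RGS19 fusion with GRi2 and Gβ1γ2. […] Values are mean ± SEM.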
Sequence of Histamine H3 receptor (Q9Y5N1 whole entry, the tested form may be a part): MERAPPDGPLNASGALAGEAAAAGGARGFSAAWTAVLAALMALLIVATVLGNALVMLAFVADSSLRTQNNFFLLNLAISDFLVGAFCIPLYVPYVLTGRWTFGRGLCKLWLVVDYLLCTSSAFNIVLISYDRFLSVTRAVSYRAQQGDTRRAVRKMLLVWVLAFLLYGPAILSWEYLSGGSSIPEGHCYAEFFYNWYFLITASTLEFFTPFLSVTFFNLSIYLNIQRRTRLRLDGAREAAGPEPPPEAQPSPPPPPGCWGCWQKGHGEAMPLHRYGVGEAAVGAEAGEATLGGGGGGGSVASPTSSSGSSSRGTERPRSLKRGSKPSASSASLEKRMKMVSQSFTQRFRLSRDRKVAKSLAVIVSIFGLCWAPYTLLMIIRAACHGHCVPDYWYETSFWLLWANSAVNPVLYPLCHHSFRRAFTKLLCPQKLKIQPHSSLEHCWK

Data set [6] deals with T1, Histamine H2 receptor. Description: Activity at human recombinant histamine H2 receptor-Gsalpha fusion protein expressed in Sf9 cells by steady-state GTPase activity assay relative to histamine. In outline:
as §2

The target of data set [7] is Histamine H2 receptor (Cavia porcellus) (UniProt P47747). Description: Activity at guinea pig recombinant histamine H2 receptor-Gsalpha fusion protein expressed in Sf9 cells by steady-state GTPase activity assay relative to histamine. An outline of the steps:
as §2

Data set [8] concerns the target Histamine H1 receptor (Homo sapiens) (UniProt P35367). Description: Activity at human recombinant histamine H1 receptor expressed in Sf9 cells coexpressing RGS4 by steady-state GTPase activity assay relative to histamine. An outline of the steps:
as §2

The target is the same in data set [9]. Description: Antagonist activity at histamine H1 receptor in human U373 MG cells assessed as inhibition of histamine-induced intracellular calcium level preincubated for 15 mins prior to histamine challenge. Type of data set: functional, cell-based. The note with it: U-373MG ATCC. An outline of the steps:
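U373-MG human cells expressing H1R, calcium assay. […] KB was derived from IC50 by the Cheng-Prusoff equation. Values are the mean of two experiments.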

Data set [10] deals with Histamine H2 receptor (Cavia porcellus) (UniProt P47747). Description: Agonist activity at histamine H2 receptor in guinea pig spontaneously beating right atrium assessed as positive chronotropic activity relative to histamine. The note with it: Cardiac atrium. Type of data set: functional, tissue-based.
Sequence of Histamine H2 receptor (Cavia porcellus) (P47747 whole entry, the tested form may be a part): as the sequence (P47747 whole entry, the tested form may be a part) above
Data set [11] has as its target Histamine H1 receptor (Cavia porcellus) (UniProt P31389). Description: Antagonist activity at histamine H1 receptor in guinea pig ileum assessed as […].
Data set [12] has as its target Histamine H2 receptor (Cavia porcellus) (UniProt P47747). Description: Antagonist activity at histamine H2 receptor in guinea pig spontaneously beating right atrium assessed as histamine Emax at 58 uM. Type of data set: functional, tissue-based. The following applies: Cardiac atrium.
Data set [13] shares this target. Description: Antagonist activity at histamine H2 receptor in guinea pig spontaneously beating right atrium assessed as positive chronotropic activity at 58 uM relative to histamine. Type of data set: functional, tissue-based. The following applies: Cardiac atrium.
The target of data set [14] is T2, Histamine H2 receptor. Description: Antagonist activity at histamine H2 receptor in guinea pig spontaneously beating right atrium assessed as inhibition of histamine-induced positive chronotropic activity. The format is functional, tissue-based, Cardiac atrium.

T1 sequence (P25021 whole entry, the tested form may be a part): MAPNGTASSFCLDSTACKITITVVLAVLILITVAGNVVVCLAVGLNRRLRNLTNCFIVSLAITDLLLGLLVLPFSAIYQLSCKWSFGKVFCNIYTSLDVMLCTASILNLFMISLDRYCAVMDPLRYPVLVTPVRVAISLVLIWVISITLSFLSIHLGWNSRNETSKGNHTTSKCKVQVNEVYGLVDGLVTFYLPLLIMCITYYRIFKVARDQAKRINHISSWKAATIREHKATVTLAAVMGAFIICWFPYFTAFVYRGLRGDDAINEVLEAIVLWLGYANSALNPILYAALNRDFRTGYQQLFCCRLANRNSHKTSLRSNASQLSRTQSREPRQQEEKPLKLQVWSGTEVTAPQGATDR
Sequence of Histamine H1 receptor (Homo sapiens) (P35367 whole entry): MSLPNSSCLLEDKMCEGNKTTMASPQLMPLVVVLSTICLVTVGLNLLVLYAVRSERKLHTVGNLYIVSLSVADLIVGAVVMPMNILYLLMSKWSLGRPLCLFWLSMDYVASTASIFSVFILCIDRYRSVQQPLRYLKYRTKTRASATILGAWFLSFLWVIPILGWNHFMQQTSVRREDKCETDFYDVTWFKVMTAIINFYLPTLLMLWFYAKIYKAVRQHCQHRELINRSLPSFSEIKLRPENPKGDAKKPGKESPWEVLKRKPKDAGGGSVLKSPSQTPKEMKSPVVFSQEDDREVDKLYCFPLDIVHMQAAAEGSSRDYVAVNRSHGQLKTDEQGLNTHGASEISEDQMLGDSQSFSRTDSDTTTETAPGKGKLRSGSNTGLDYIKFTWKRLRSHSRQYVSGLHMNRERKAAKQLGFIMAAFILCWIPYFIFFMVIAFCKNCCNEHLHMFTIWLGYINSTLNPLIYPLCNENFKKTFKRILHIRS
Sequence of Histamine H1 receptor (P31389 whole entry, the tested form may be a part): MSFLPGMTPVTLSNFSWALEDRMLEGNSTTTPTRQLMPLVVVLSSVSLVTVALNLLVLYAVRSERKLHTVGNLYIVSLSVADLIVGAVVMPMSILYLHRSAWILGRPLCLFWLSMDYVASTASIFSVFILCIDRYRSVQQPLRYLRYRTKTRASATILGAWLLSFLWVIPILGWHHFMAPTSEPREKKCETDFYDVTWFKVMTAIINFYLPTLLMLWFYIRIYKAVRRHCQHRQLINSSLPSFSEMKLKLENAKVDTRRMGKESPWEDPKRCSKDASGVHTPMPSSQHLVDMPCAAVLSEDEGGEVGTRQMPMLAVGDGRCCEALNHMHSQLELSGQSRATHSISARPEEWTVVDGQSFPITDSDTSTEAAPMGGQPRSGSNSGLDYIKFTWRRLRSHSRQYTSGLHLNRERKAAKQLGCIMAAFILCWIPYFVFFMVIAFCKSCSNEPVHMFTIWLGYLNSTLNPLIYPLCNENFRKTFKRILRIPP
Sequence of Histamine H1 receptor (Cavia porcellus) (P31389 whole entry): as the sequence (P31389 whole entry, the tested form may be a part) above

One may read the pKa as the pH at which an ionisable group is half protonated. For the molecule `CC(=O)NC(=N)N`, in data set [1], the pKa is 7.6.

By EC50 is commonly meant the concentration giving half of the maximal effect. Turning to `CC(CC(=O)NC(N)=NCCCc1cnc[nH]1)c1ccccc1` (stereo not drawn), the half-life in data set [2] stood at 67 min. Moreover, the EC50 at Histamine H2 receptor [3] was 67 nM; on Histamine H2 receptor [4], 15.8 nM; at Histamine H4 receptor, 15.3 nM; at Histamine H2 receptor [5], 12 nM; at Histamine H3 receptor, 2.45 nM. At Histamine H1 receptor, the Kb is 1350 nM.

As usually defined, the Emax is the greatest response seen or fitted, relative to the assay's reference. Consider `N=C(NCCCc1c[nH]cn1)NC(=O)CC(c1ccccc1)c1nccs1` (stereo not drawn), for which the Activity at Histamine H2 receptor [6] turned out to be 1000%; in data set [7], 8570%; in [8] it was 1%; in data set [10], 2630%. Also, the Efficacy came to 0.8 on Histamine H2 receptor [6] and 0.94 in [7]. Besides, the Kb in data set [9] stood at 6800 nM; at Histamine H3 receptor, 113 nM. In data set [10], the maximal response (Emax) was 100%.

In the case of `CC(CC(=O)NC(N)=NCCCc1cnc[nH]1)c1cccs1` (stereo not drawn), the EC50 is 109 nM at Histamine H2 receptor [3]; 38 nM at Histamine H2 receptor [4]; 6.3 nM on Histamine H4 receptor; 21 nM at Histamine H2 receptor [5]; 1.64 nM on Histamine H3 receptor.

Take `NC(=NCCCc1cnc[nH]1)NC(=O)CC(c1ccccc1)c1ccccc1`: the half-maximal effective concentration (EC50) was 78 nM on Histamine H2 receptor [3], 28.2 nM at Histamine H2 receptor [4], 8.6 nM at Histamine H4 receptor and 6 nM on Histamine H2 receptor [5]. On Histamine H1 receptor, the Kb is 741 nM.

`N=C(N)N` [GUANIDINE] gave a pKa in data set [1] of 12.5.

As to `N=C(NCCCc1c[nH]cn1)NC(=O)CC(c1ccc(F)c(F)c1)c1nccs1` (stereo not drawn), in [2], the half-life worked out at 28 min. Moreover, the EC50 at Histamine H2 receptor [4] was 50.1 nM. Further, at Histamine H1 receptor, the Kb is 4680 nM. In addition, the Kb in [9] was 4600 nM. Further, in data set [10], the Activity came to 2000% and the Emax is 90%.

As to `N=C(NCCCc1c[nH]cn1)NC(=O)CC(c1ccccc1)c1ccccc1`, the Activity on Histamine H2 receptor [6] was 1500%; in data set [7], 19000%; in data set [8], 6.4%; in data set [10], 3530%. The Efficacy on Histamine H2 receptor [6] is 0.69; in data set [7], 0.93; in [8], 0.19. In addition, the pD'2 in [11] amounted to 5.2. Also, the Emax in [10] is 85%. Moreover, at Histamine H3 receptor, the Kb was 17.1 nM.

In the case of `NC(=NCCCc1cnc[nH]1)NC(=O)CC(c1ccccc1)c1nccs1` (stereo not drawn), the EC50 is 120 nM on Histamine H2 receptor [3], 38 nM at Histamine H2 receptor [4], 66.3 nM at Histamine H4 receptor and 14 nM at Histamine H2 receptor [5]. On Histamine H1 receptor, the Kb was 4680 nM.

Regarding `CC(CCNC(=N)NC(=O)CCc1c[nH]cn1)c1ccccc1` (stereo not drawn), the Emax in data set [12] worked out at 45%; in data set [13], 7%. The Kb in data set [9] is 9300 nM.

Usually pA2 stands for the negative logarithm of the molar antagonist concentration that doubles the agonist concentration needed for the same response. For the molecule `CC(CCN=C(N)NC(=O)CCc1cnc[nH]1)c1ccccc1` (stereo not drawn), the pA2 on Histamine H2 receptor [14] was determined as 5.19.
